The list is not random: actives were taken first. Their share in the collection is about 1.8%.
MC4R ag barr – human MC4R agonism via beta-arrestin. P32245. U2OS MC4R beta-arrestin complementation, luminescence; percent of melanotan II response, DMSO zero. activation, % at 8.9 µM. actives 0.98% (n = 360,000). AID 540308;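 active means activation above a per-plate cutoff, the mean activation of sample wells on that plate plus 3 SD, cut at about 8% in these data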
Target sequence (P32245 whole entry, looked up): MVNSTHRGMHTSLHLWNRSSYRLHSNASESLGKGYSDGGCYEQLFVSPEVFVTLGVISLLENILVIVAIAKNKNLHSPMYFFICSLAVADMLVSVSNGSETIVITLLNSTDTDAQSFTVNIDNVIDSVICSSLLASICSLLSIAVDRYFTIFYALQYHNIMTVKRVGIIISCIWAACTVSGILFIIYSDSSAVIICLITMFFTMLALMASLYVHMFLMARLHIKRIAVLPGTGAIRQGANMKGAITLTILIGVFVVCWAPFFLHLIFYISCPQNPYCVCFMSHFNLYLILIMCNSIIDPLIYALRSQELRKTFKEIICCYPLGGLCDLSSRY
AI-2 QS modul – modulators of Vibrio harveyi AI-2 quorum sensing system | AID 2094 | activity change, % at 7.5 µM | actives 0.4% (n = 300,000) | Vibrio harveyi JMH597 AI-2 luminescence/OD600 ratio, 9 h; active compounds read low; strain lacks LuxN and CqsS sensors; 0 = neutral-control median; in the data active means activity change below about -75%, passing the limit was not always enough;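 further: luminescence divided by OD600 gain over 9 h not by final OD600 alone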
NTR1 agonist – agonists of human neurotensin receptor NTR1; actives 0.17% (n = 330,000); NTR1-U2OS beta-arrestin-GFP spot imaging, agonist mode; activation, % at 20 µM;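 active means activation at or above 40% of the spot to cytoplasm intensity ratio, with at least 20 cells analyzed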;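 further: 0% = DMSO without peptide and 100% = 100 nM NTR1 peptide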
MC4R antag cAMP – blocks human MC4R cAMP signaling; P32245; MC4R-expressing cells, MTII-stimulated cAMP, LANCE TR-FRET; inhibition, % at 6.5 µM; actives 0.48% (n = 360,000);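 active means inhibition above its plate's cutoff, the mean of tested wells on that plate plus 3 SD, cut at about 29% in these data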;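 further: 0% = Melanotan II alone and 100% = Melanotan II plus saturating MCL0020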
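System: U2OS cells stably expressing human melanocortin 4 receptor (MC4R). Reagent: Melanotan II challenge after compound preincubation. Doses: 6.5 µM. Times: 30-min compound, 1-h challenge, 1-h detection, room temperature. Measured by: TR-FRET with Eu-cAMP and labeled anti-cAMP, 671 nm. Replicates: singlicate.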
MC4R barr ag – human MC4R beta-arrestin agonism confirmation; shares compounds with MC4R ag barr; U2OS MC4R beta-arrestin recruitment, luminescence; scaled DMSO 0%, Melanotan II 100%; activation, % at 8.9 µM; actives 31% (n = 2,400); AID 602192;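 active means mean activation across replicates above the hit cutoff set in the earlier primary screen, cut at about 8% in these data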
MOR DOR agonist – activates mu-delta opioid heterodimer, MC4R agonist counter-screen | actives 5.8% (n = 2,400) | shares compounds with MC4R ag barr | AID 602194 | activation, % at 9.2 µM | U2OS PathHunter beta-arrestin, beta-gal luminescence; percent of deltorphin B response, DMSO zero;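 active means mean activation across replicates exceeds the hit threshold derived in the earlier primary screen, cut at about 18% in these data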;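 further: 100% = deltorphin B at 0.9 µM final and 0% = DMSO alone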
* hit, by the source's call; · = no result shown.

SMILES	MC4R ag barr	AI-2 QS modul	NTR1 agonist	MC4R antag cAMP	MC4R barr ag	MOR DOR agonist
CCCCCCCCCCCC1N=C(N)NC(CCCO)=C1C(=O)OC (stereo not given)	12.5*	·	·	6.6	25.6*	5.3
CCN(CC)c1ncnc2c1ncn2[C@H]1CN(Cc2ccc(Cl)cc2)C[C@@H](CO)O1	1.0	·	·	-8.1	·	·
CCOC(=O)c1sc2ccccc2c1OC(=O)c1ccc(C)cc1	14.0*	9.4	-3.1	5.3	7.2	8.4
Cc1cccc2c1nc(-c1ccccc1)n1nnnc21	13.3*	28.1	3.7	-3.6	2.2	4.2
CCOc1ccc(C(=O)C(CN2CCOCC2)c2ccccc2)cc1 (stereo not given)	-1.7	26.8	·	2.1	·	·
CCc1nc2ccccc2c(=O)n1/N=C/c1ccc(OC)cc1	-0.2	3.8	1.5	15.3	·	·
C[C@H]1CN([C@@H](C)CO)C(=O)c2cccc(NC(=O)c3nc4ccccc4s3)c2O[C@H]1CN(C)C(=O)Nc1ccc(F)cc1	-0.5	·	4.1	27.1	·	·
Cc1ccc(S(=O)(=O)Nc2cccnc2)cc1	1.3	32.5	0.3	-1.0	·	·
COc1ccc(OC)c2sc(N(CCCN(C)C)C(=O)c3ccc(S(=O)(=O)N4CCc5ccccc5C4)cc3)nc12	·	3.2	1.5	·	·	·
CC(C)(C)c1nn(-c2ccccc2)c2[nH]c(=O)c(CNCc3ccc4c(c3)OCO4)cc12	15.9*	22.7	3.7	6.0	13.9*	9.6
O=C(COc1ccccc1)Nc1ccc(S(=O)(=O)Nc2ccccn2)cc1	-2.9	-61.7	-1.1	6.6	·	·
COc1ccc(C(=O)Cn2c(C(=O)/C=C/c3ccccc3)nc3ccccc32)cc1	22.7*	22.9	17.1	11.4	9.4*	4.3
CCOc1ccc(C(=O)NC(=S)Nc2ccccc2N2CCCCC2)cc1[N+](=O)[O-]	-1.1	13.5	1.3	11.7	·	·
CC(=O)c1ccc2c(c1)Cc1cc(C(C)=O)ccc1-2	14.1*	18.6	-0.3	-4.6	-0.6	7.6
O=C(c1ccc(COc2ccc3ccccc3c2)o1)N1N=C(C(F)F)CC1(O)C(F)F (stereo not given)	30.0*	19.6	26.0	-4.1	15.6*	5.9
COc1nc(-c2ccccc2)ccc1-c1noc(-c2ccco2)n1	30.9*	-5.1	4.1	2.2	0.3	3.4
O=C(Nc1ccc(C(=O)O)cc1)Nc1cccc([N+](=O)[O-])c1	-3.2	45.1	0.3	2.9	·	·
CC(Oc1ccccc1)C(=O)N=C1SC2CS(=O)(=O)CC2N1c1ccc(F)cc1 (stereo not given)	1.8	10.0	0.5	3.9	·	·
Cc1ccc(-n2nc3c(N4CCC(C(=O)NCCc5cccs5)CC4)nnc(C)c3c2C)cc1	14.6*	29.8	2.3	7.1	12.3*	3.0
Cc1ccc2cc3c(NC(=O)c4ccco4)nn(CC(C)C)c3nc2c1	12.9*	-6.5	0.5	7.0	-1.5	2.9
Cc1ccc2nc(NC(=O)CCNS(=O)(=O)c3ccc(Br)s3)sc2c1	13.7*	17.7	0.4	4.4	7.1	6.9
O=C(CSc1nnc(-c2cccs2)n1-c1ccccc1)Nc1ccccc1	10.6*	6.9	4.3	22.5	2.2	7.0
Cc1ccc(NC(=O)CCc2nnc3ccc(NCc4ccco4)nn23)cc1	-1.6	8.2	1.5	7.8	·	·
COCCCN1C(=O)C(CC(=O)NCCCCc2ccccc2)CC(C(=O)N2CCOCC2)=C1C (stereo not given)	-2.0	·	·	-2.9	·	·
CN1C2CCC1/C(=C\c1ccc(F)cc1)C(=O)/C2=C/c1ccc(F)cc1	2.8	19.1	2.6	7.2	·	·
SMILES	MC4R ag barr	AI-2 QS modul	NTR1 agonist	MC4R antag cAMP	MC4R barr ag	MOR DOR agonist
COc1ccc(-c2nc(NC(=O)c3n[nH]c(=O)c4ccccc34)sc2C)cc1	14.4*	17.1	5.5	5.2	5.7	4.3
Cc1ccc(COC(=O)Cc2coc3cc(O)ccc23)cc1	9.9*	-39.5	-0.1	4.7	2.8	11.2
CC(/C=C1\SC(=S)N(NC(=O)c2cccc(O)c2)C1=O)=C\c1ccccc1	9.8*	35.3	6.7	9.8	1.9	5.3
COc1cc(NC(=O)c2ccco2)c(C(=O)OCC(=O)Nc2ncc(Cl)cc2Cl)cc1OC	17.8*	-7.6	-0.5	0.9	0.3	2.5
O=C(C#Cc1cccc([N+](=O)[O-])c1)c1ccccc1	-3.5	-55.1	10.3	26.2	·	·
CC(C)(C)c1ccc(COC(=O)Nc2ccc(F)cc2)cc1	-1.1	-50.7	-0.1	3.6	·	·
COc1cc(C(=O)N/N=C/c2cn(Cc3ccccc3)c3ccccc23)ccc1O	-2.7	6.8	2.2	-3.3	·	·
O=C(NN=Cc1ccccc1C(=O)O)c1ccc(NS(=O)(=O)c2cccs2)cc1	-2.0	·	-0.7	1.8	·	·
Cc1ccc2nc(-c3cccc(NC(=O)c4ccc5c(c4)OCCO5)c3)oc2c1	22.8*	15.5	5.0	11.7	2.2	3.8
CCC(C)(C)c1ccc(OCCCC[n+]2cccc(C)c2C)c(C(C)(C)CC)c1	22.8*	10.2	12.1	3.0	21.6*	15.4
N#C/C(=C/c1ccc(-c2ccc(S(N)(=O)=O)cc2)o1)c1nc2ccccc2s1	-2.1	·	-0.6	17.3	·	·
CCOCc1c(C(=O)Nc2ccccc2N2CCN(C)CC2)oc2ccccc12	-2.6	·	3.6	2.4	·	·
O=C(Nc1nnc(COc2ccccc2F)s1)Nc1ccccc1F	12.0*	23.3	4.6	16.0	5.9	9.6
COc1ccccc1NC(=S)NC(=O)c1ccc(-c2ccc(Cl)cc2)o1	19.6*	-0.5	9.6	12.7	-0.1	2.2
CCOC(=O)C1=CN(Cc2cccc(Br)c2)S(=O)(=O)N(CC)C1C (stereo not given)	4.0	·	2.5	3.0	·	·
CN(c1ccccc1)S(=O)(=O)c1ccc(NC(=O)c2ccccc2)cc1	-2.4	38.7	2.4	-0.4	·	·
Cc1nc(NC(=O)c2ccco2)sc1-c1csc(Nc2ccc(Cl)cc2)n1	10.2*	21.5	0.5	20.8	9.1*	5.5
COc1ccccc1C(=O)Nc1ccnn1C1CCN(CCCc2ccccc2)CC1	-3.2	13.5	0.1	-0.1	·	·
O=C(COC(=O)C1CCCN1C(=O)C12CC3CC(CC(C3)C1)C2)c1ccc(Br)cc1 (stereo not given)	13.6*	39.0	6.5	0.1	5.2	3.4
C[C@H](CO)N1C[C@H](C)[C@@H](CN(C)C(=O)Nc2ccc(C(F)(F)F)cc2)Oc2c(NC(=O)Nc3ccc(C(F)(F)F)cc3)cccc2C1=O	-1.4	·	25.9	24.1	·	·
O=C(Cc1ccc(Br)cc1)N/N=C/c1cccnc1	-4.9	1.1	-1.9	-3.3	·	·
Cc1ccc(S(=O)(=O)NCCNc2ccc(Br)c(C)c2)cc1	18.2*	·	-1.7	1.9	4.2	6.7
